# Activity calls are given as the source filed them. The calls are words filed in the database; no cut-off is given here.
# Tests used:
# [1] = system: CAL-27; assay: Potentiation of 2 uM cisplatin-induced cytotoxicity against human CAL27 cells assessed as decrease in cell viability by measuring combination index at 100 uM preincubated for 48 hrs followed by cisplatin treatment measured after 72 hrs by MTT assay; assay type: functional; conditions: in the assay text read “at 100 nM” for “at 100 uM”
# How it was run: (§1)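 HDAC inhibitor was added 48 h before cisplatin, then cells were exposed to cisplatin for 72 h and viability was read by MTT assay. Combination index was computed by the Chou–Talalay method: CI > 1 is antagonism, CI = 1 additive, CI < 0.9 synergism. Points with fraction affected below 0.20 were flagged.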
# [2] = system: CAL-27; assay: Induction of apoptosis in human CAL27 cells at 0.5 uM for 48 hrs by propidium iodide dye-based flow cytometry; assay type: functional, cell-based
# [3] = system: CAL-27; assay: Potentiation of 0.316 uM cisplatin-induced cytotoxicity against human CAL27 cells assessed as decrease in cell viability by measuring combination index at 700 nM preincubated for 48 hrs followed by cisplatin treatment measured after 72 hrs by MTT assay
# [4] = system: CAL-27; assay: Potentiation of 0.5 uM cisplatin-induced cytotoxicity against human CAL27 cells assessed as decrease in cell viability by measuring combination index at 1000 uM preincubated for 48 hrs followed by cisplatin treatment measured after 72 hrs by MTT assay; assay type: functional
# How it was run: (§2)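 Cal27 and cisplatin-resistant Cal27CisR cells were preincubated with the HDAC inhibitor for 48 h, then given cisplatin in combination. Viability was read by MTT after 72 h. The combination index was computed by the Chou–Talalay method: CI > 1 is antagonism, CI = 1 is additive, and CI < 0.9 is synergism. Points with fraction affected below 0.20 were flagged.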
# [5] = molecular target: T1, Histone deacetylase 1/6 (Homo sapiens) (UniProt Q13547+Q9UBN7); assay: Inhibition of HDAC1/HDAC6 in human Cal27CisR cells assessed as potentiation of 20 uM cisplatin-induced cytotoxicity by measuring combination index at 900 nM preincubated for 48 hrs followed by cisplatin treatment measured after 72 hrs by MTT assay
# [6] = system: CAL-27; assay: Potentiation of 1 uM cisplatin-induced cytotoxicity against human CAL27 cells assessed as decrease in cell viability by measuring combination index at 1000 uM preincubated for 48 hrs followed by cisplatin treatment measured after 72 hrs by MTT assay; assay type: functional; conditions: in the assay text read “at 1000 nM” for “at 1000 uM”; how it was run: as §2
# [7] = molecular target: T1, Histone deacetylase 1/6 (Homo sapiens); assay: Inhibition of HDAC1/HDAC6 in human Cal27CisR cells assessed as potentiation of 20 uM cisplatin-induced cytotoxicity by measuring combination index at 2000 nM preincubated for 48 hrs followed by cisplatin treatment measured after 72 hrs by MTT assay
# [8] = system: CAL-27; assay: Potentiation of 2 uM cisplatin-induced cytotoxicity against human CAL27 cells assessed as decrease in cell viability by measuring combination index at 1500 uM preincubated for 48 hrs followed by cisplatin treatment measured after 72 hrs by MTT assay; assay type: functional; conditions: in the assay text read “at 1500 nM” for “at 1500 uM”; how it was run: as §1
# [9] = system: CAL-27; assay: Potentiation of 2 uM cisplatin-induced cytotoxicity against human CAL27 cells assessed as decrease in cell viability by measuring combination index at 900 uM preincubated for 48 hrs followed by cisplatin treatment measured after 72 hrs by MTT assay; assay type: functional; conditions: in the assay text read “at 900 nM” for “at 900 uM”; how it was run: as §1
# [10] = system: CAL-27; assay: Potentiation of 0.316 uM cisplatin-induced cytotoxicity against human CAL27 cells assessed as decrease in cell viability by measuring combination index at 1500 uM preincubated for 48 hrs followed by cisplatin treatment measured after 72 hrs by MTT assay; assay type: functional; conditions: in the assay text read “at 1500 nM” for “at 1500 uM”; how it was run: as §2
# [11] = system: CAL-27; assay: Potentiation of 5 uM cisplatin-induced cytotoxicity against human CAL27 cells assessed as decrease in cell viability by measuring combination index at 1500 uM preincubated for 48 hrs followed by cisplatin treatment measured after 72 hrs by MTT assay; assay type: functional; conditions: in the assay text read “at 1500 nM” for “at 1500 uM”; how it was run: as §1
# [12] = system: CAL-27; assay: Potentiation of cisplatin-induced cytotoxicity against human CAL27 cells assessed as fold reduction in cisplatin IC50 at 1 uM preincubated for 48 hrs followed by cisplatin treatment measured after 72 hrs by MTT assay relative to cisplatin alone; assay type: functional
# How it was run: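 Cells were preincubated 48 h with HDAC inhibitor, then cisplatin was added over a concentration range for 72 h, with MTT read-out. Shift factor is cisplatin-alone IC50 divided by combination IC50. Data are mean ± SEM of pooled data from at least three independent experiments, each in triplicate. Significance was by t test (p < 0.05).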
# [13] = molecular target: T1, Histone deacetylase 1/6 (Homo sapiens); assay: Inhibition of HDAC1/HDAC6 in human Cal27CisR cells assessed as potentiation of 1 uM cisplatin-induced cytotoxicity by measuring combination index at 900 uM preincubated for 48 hrs followed by cisplatin treatment measured after 72 hrs by MTT assay; assay type: cell-based
# How it was run: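 Cal27CisR cells preincubated 48 h with the HDAC inhibitor, then exposed to cisplatin for 72 h. Viability read by MTT. Combination index calculated by the Chou–Talalay method: CI > 1 antagonism, CI = 1 additive, CI < 0.9 synergism. Points with fraction affected below 0.20 are flagged. Values are the mean of three experiments.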
# [14] = molecular target: T1, Histone deacetylase 1/6 (Homo sapiens); assay: Inhibition of HDAC1/HDAC6 in human Cal27CisR cells assessed as potentiation of 3.16 uM cisplatin-induced cytotoxicity by measuring combination index at 900 nM preincubated for 48 hrs followed by cisplatin treatment measured after 72 hrs by MTT assay
# [15] = system: CAL-27; assay: Potentiation of 5 uM cisplatin-induced cytotoxicity against human CAL27 cells assessed as decrease in cell viability by measuring combination index at 1000 uM preincubated for 48 hrs followed by cisplatin treatment measured after 72 hrs by MTT assay; assay type: functional; conditions: in the assay text read “at 1000 nM” for “at 1000 uM”; how it was run: as §1
# [16] = system: CAL-27; assay: Potentiation of 0.5 uM cisplatin-induced cytotoxicity against human CAL27 cells assessed as decrease in cell viability by measuring combination index at 2000 uM preincubated for 48 hrs followed by cisplatin treatment measured after 72 hrs by MTT assay; assay type: functional; how it was run: as §2
# [17] = system: CAL-27; assay: Potentiation of 0.5 uM cisplatin-induced cytotoxicity against human CAL27 cells assessed as decrease in cell viability by measuring combination index at 900 uM preincubated for 48 hrs followed by cisplatin treatment measured after 72 hrs by MTT assay; assay type: functional; how it was run: as §2
# [18] = molecular target: T1, Histone deacetylase 1/6 (Homo sapiens); assay: Inhibition of HDAC1/HDAC6 in human Cal27CisR cells assessed as potentiation of 3.16 uM cisplatin-induced cytotoxicity by measuring combination index at 1500 nM preincubated for 48 hrs followed by cisplatin treatment measured after 72 hrs by MTT assay
# [19] = system: CAL-27; assay: Potentiation of 0.316 uM cisplatin-induced cytotoxicity against human CAL27 cells assessed as decrease in cell viability by measuring combination index at 500 nM preincubated for 48 hrs followed by cisplatin treatment measured after 72 hrs by MTT assay
# T1 sequence (Q13547 whole entry, looked up): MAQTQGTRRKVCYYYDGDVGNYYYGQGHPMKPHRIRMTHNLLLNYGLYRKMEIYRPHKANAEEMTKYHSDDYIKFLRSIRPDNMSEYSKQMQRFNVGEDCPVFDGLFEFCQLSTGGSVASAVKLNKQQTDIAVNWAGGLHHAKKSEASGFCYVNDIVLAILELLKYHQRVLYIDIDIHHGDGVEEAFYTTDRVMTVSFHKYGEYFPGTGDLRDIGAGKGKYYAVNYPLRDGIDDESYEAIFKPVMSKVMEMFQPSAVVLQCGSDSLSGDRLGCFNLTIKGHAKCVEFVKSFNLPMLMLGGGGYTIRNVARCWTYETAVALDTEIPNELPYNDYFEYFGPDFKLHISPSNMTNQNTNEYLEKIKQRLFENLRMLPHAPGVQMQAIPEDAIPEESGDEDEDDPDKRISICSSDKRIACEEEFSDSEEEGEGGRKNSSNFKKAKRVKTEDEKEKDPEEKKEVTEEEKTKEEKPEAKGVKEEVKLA
# T1 sequence (Q9UBN7 whole entry, looked up): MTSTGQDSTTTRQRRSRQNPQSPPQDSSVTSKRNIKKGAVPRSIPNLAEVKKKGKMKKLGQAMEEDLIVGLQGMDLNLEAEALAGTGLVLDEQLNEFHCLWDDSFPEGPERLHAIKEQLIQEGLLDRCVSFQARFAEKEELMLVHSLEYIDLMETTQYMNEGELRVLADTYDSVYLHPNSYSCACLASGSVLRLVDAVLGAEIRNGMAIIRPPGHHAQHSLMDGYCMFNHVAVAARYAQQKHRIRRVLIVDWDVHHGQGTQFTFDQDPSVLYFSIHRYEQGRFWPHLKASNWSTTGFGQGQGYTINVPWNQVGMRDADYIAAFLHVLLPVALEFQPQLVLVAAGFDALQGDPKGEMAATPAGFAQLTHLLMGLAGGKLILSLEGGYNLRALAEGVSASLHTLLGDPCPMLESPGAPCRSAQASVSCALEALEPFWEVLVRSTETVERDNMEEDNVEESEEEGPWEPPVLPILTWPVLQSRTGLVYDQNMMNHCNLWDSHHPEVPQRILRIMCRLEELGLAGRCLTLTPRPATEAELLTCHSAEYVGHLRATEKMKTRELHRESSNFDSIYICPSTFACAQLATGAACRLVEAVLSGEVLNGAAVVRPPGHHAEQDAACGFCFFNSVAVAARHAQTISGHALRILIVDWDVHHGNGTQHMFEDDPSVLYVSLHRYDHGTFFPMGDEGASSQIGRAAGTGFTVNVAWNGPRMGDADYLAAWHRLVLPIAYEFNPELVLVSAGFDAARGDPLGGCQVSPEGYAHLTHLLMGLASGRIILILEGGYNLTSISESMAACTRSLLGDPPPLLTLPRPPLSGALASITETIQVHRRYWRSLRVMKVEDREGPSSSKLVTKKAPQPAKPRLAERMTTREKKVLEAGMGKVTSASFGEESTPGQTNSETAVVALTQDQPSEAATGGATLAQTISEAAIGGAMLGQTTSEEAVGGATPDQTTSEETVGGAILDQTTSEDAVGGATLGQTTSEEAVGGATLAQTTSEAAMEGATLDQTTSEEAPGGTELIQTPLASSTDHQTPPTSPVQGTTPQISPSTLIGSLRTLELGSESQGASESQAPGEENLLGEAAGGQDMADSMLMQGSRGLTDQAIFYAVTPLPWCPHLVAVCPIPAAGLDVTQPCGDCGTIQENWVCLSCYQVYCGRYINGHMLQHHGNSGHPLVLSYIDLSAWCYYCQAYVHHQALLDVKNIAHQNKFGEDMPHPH
smiles,measurement,setting,value
COc1cc(NC(=O)NOCCCCCC(=O)NO)c2nc(OC)cc(C)c2c1,CI,[1],0.31
COc1cc(NC(=O)NOCCCCCC(=O)NO)c2ncccc2c1,Activity,[2],inactive
same,CI,[3],<0.2
same,CI,[4],0.67
same,CI,[5],0.49
same,CI,[6],0.5
same,CI,[7],0.68
same,CI,[8],0.6
same,CI,[9],0.4
same,CI,[10],0.82
same,CI,[11],0.55
same,fold change (FC),[12],7.1
same,CI,[13],< 0.2
same,CI,[14],0.79
same,CI,[15],0.4
same,CI,[16],0.86
same,CI,[17],0.6
same,CI,[18],0.52
COc1cc(NC(=O)NOCCCCCC(=O)NO)c2nccc(C)c2c1,CI,[19],<0.2

# Reference: ChEMBL document CHEMBL4014350, “Alkoxyurea-Based Histone Deacetylase Inhibitors Increase Cisplatin Potency in Chemoresistant Cancer Cell Lines” (J Med Chem, 2017)
